Activity calls are given as the source filed them. The calls are words filed in the database; no cut-off is given here.
Key:
[1] = molecular target: T1, Glutamate NMDA receptor; Grin1/Grin2a (Rattus norvegicus) (UniProt P35439+Q00959); test: Potentiation of rat recombinant GluN1/GluN2A expressed in Xenopus laevis oocytes assessed as increase in glutamate/glycine-induced current response at 30 uM by two-electrode voltage clamp technique relative to control; type: cell-based
How it was run: (§1)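 Two-electrode voltage clamp at −40 mV on Xenopus oocytes coexpressing GluN1 with GluN2A, 2B, 2C or 2D. […] Compounds came from 20 mM DMSO stocks, with 0.05–0.5% final DMSO. Some GluN2A oocytes were injected with K-BAPTA to limit current run-up. Recording solution was pH 7.4, 23 °C.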

[2] = molecular target: T2, Glutamate NMDA receptor; Grin1/Grin2b (Rattus norvegicus) (UniProt P35439+Q00960); test: Potentiation of rat recombinant GluN1/GluN2B expressed in Xenopus laevis oocytes assessed as increase in glutamate/glycine-induced current response at 30 uM by two-electrode voltage clamp technique relative to control; type: cell-based; how it was run: as §1
[3] = molecular target: T3, Ionotropic glutamate receptor NMDA 1/2D (Rattus norvegicus) (UniProt P35439+Q62645); test: Potentiation of rat recombinant GluN1/GluN2D expressed in Xenopus laevis oocytes assessed as increase in glutamate/glycine-induced current response at 30 uM by two-electrode voltage clamp technique relative to control; type: cell-based; how it was run: as §1
[4] = molecular target: Glutamate NMDA receptor; Grin1/Grin2c (Rattus norvegicus, UniProt P35439+Q00961); test: Potentiation of rat recombinant GluN1/GluN2C expressed in Xenopus laevis oocytes assessed as increase in glutamate/glycine-induced current response by two-electrode voltage clamp technique relative to control; type: cell-based
[5] = molecular target: T4, Glutamate NMDA receptor; Grin1/Grin2c (Rattus norvegicus) (UniProt P35439+Q00961); test: Potentiation of rat recombinant GluN1/GluN2C expressed in Xenopus laevis oocytes assessed as increase in glutamate/glycine-induced current response at 100 uM by two-electrode voltage clamp technique relative to control; type: cell-based; how it was run: as §1
[6] = molecular target: T4, Glutamate NMDA receptor; Grin1/Grin2c (Rattus norvegicus); test: Potentiation of rat recombinant GluN1/GluN2C expressed in Xenopus laevis oocytes assessed as increase in glutamate/glycine-induced current response at 30 uM by two-electrode voltage clamp technique relative to control; type: cell-based; how it was run: as §1
[7] = molecular target: T1, Glutamate NMDA receptor; Grin1/Grin2a (Rattus norvegicus); test: Activity at rat recombinant GluN1/GluN2A expressed in Xenopus laevis oocytes assessed as current response at 100 uM relative to control
[8] = molecular target: T2, Glutamate NMDA receptor; Grin1/Grin2b (Rattus norvegicus); test: Activity at rat recombinant GluN1/GluN2B expressed in Xenopus laevis oocytes assessed as current response at 100 uM relative to control
[9] = molecular target: T3, Ionotropic glutamate receptor NMDA 1/2D (Rattus norvegicus); test: Activity at rat recombinant GluN1/GluN2D expressed in Xenopus laevis oocytes assessed as current response at 100 uM relative to control
[10] = molecular target: T4, Glutamate NMDA receptor; Grin1/Grin2c (Rattus norvegicus); test: Agonist activity at rat recombinant GluN1/GluN2C expressed in Xenopus laevis oocytes by two-electrode voltage clamp technique relative to control; type: cell-based
[11] = molecular target: T4, Glutamate NMDA receptor; Grin1/Grin2c (Rattus norvegicus); test: Potentiation of rat recombinant GluN1/GluN2C expressed in Xenopus laevis oocytes assessed as glycine-induced current response at 68 uM by two-electrode voltage clamp technique; type: cell-based
[12] = molecular target: T4, Glutamate NMDA receptor; Grin1/Grin2c (Rattus norvegicus); test: Potentiation of rat recombinant GluN1/GluN2C expressed in Xenopus laevis oocytes assessed as glutamate-induced current response at 68 uM by two-electrode voltage clamp technique; type: cell-based
[13] = molecular target: T4, Glutamate NMDA receptor; Grin1/Grin2c (Rattus norvegicus); test: Effect on rat recombinant GluN1/GluN2C expressed in Xenopus laevis oocytes assessed as reversal potential of glycine/glutamate-induced current response (reference value: -5.1 +/- 0.8 mV); type: cell-based
How it was run: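 Reversal potential of GluN1/GluN2C currents in cRNA-injected Xenopus oocytes by two-electrode voltage clamp. […] Recording solution was Ba²⁺-containing HEPES saline, pH 7.4, 23 °C.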

[14] = molecular target: T4, Glutamate NMDA receptor; Grin1/Grin2c (Rattus norvegicus); test: Potentiation of rat recombinant GluN1/GluN2C expressed in Xenopus laevis oocytes assessed as glutamte/glycine-induced current response at 20 uM at -40 mV; type: cell-based
[15] = molecular target: T4, Glutamate NMDA receptor; Grin1/Grin2c (Rattus norvegicus); test: Potentiation of rat recombinant GluN1/GluN2C expressed in Xenopus laevis oocytes assessed as glutamte/glycine-induced current response at 20 uM at 30 mV; type: cell-based
[16] = species: Homo sapiens; test: Potentiation of recombinant kainate receptor (unknown origin)
[17] = species: Homo sapiens; test: Potentiation of recombinant GABA receptor (unknown origin)
[18] = species: Homo sapiens; test: Potentiation of recombinant glycine receptor (unknown origin)
[19] = species: Homo sapiens; test: Potentiation of recombinant serotonin receptor (unknown origin)
[20] = species: Homo sapiens; test: Potentiation of recombinant nicotinic receptor (unknown origin)
[21] = species: Homo sapiens; test: Potentiation of recombinant purinergic receptor (unknown origin)
[22] = molecular target: Glutamate receptor ionotropic, kainate 2 (Rattus norvegicus) (UniProt P42260); test: Potentiation of recombinant homomeric GluK2 receptor (rat) at 120 uM relative to control
[23] = molecular target: Glutamate receptor 1 (Rattus norvegicus) (UniProt P19490); test: Potentiation of recombinant homomeric GluA1 AMPA receptor (rat) at 30 uM relative to control
[24] = molecular target: Glutamate NMDA receptor; Grin1/Grin2a (Rattus norvegicus, UniProt P35439+Q00959); test: Inhibition of rat recombinant GluN1/GluN2A expressed in Xenopus laevis oocytes assessed as reduction in current response; type: cell-based
[25] = molecular target: Glutamate NMDA receptor; Grin1/Grin2b (Rattus norvegicus, UniProt P35439+Q00960); test: Inhibition of rat recombinant GluN1/GluN2B expressed in Xenopus laevis oocytes assessed as reduction in current response; type: cell-based
[26] = molecular target: Ionotropic glutamate receptor NMDA 1/2D (Rattus norvegicus, UniProt P35439+Q62645); test: Inhibition of rat recombinant GluN1/GluN2D expressed in Xenopus laevis oocytes assessed as reduction in current response; type: cell-based

Glutamate receptor 1 (Rattus norvegicus), sequence (P19490 whole entry, looked up): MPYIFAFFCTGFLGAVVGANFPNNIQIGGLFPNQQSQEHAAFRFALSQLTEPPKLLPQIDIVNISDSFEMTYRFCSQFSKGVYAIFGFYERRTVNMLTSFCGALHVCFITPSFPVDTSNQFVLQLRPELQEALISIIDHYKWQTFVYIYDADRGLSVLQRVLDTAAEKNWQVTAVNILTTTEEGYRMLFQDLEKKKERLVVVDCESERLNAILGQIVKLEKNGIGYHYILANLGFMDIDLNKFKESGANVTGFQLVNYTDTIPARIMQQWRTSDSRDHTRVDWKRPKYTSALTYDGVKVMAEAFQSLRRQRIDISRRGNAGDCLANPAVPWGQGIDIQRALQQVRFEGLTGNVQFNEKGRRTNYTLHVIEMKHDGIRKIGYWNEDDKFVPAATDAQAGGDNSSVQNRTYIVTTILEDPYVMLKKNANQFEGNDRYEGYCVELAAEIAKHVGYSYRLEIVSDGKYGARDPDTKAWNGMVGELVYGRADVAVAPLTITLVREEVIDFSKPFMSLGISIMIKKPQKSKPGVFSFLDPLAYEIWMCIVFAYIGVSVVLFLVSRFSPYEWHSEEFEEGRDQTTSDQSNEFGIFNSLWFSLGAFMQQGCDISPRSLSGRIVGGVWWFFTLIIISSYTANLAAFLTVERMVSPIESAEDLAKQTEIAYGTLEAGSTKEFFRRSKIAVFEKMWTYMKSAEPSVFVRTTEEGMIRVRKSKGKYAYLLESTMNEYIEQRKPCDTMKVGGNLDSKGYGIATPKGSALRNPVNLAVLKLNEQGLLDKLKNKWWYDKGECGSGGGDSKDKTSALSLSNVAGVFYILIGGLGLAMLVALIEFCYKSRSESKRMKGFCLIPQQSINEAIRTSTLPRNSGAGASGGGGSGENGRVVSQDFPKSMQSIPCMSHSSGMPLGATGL
Glutamate receptor ionotropic, kainate 2 (Rattus norvegicus), sequence (P42260 whole entry, looked up): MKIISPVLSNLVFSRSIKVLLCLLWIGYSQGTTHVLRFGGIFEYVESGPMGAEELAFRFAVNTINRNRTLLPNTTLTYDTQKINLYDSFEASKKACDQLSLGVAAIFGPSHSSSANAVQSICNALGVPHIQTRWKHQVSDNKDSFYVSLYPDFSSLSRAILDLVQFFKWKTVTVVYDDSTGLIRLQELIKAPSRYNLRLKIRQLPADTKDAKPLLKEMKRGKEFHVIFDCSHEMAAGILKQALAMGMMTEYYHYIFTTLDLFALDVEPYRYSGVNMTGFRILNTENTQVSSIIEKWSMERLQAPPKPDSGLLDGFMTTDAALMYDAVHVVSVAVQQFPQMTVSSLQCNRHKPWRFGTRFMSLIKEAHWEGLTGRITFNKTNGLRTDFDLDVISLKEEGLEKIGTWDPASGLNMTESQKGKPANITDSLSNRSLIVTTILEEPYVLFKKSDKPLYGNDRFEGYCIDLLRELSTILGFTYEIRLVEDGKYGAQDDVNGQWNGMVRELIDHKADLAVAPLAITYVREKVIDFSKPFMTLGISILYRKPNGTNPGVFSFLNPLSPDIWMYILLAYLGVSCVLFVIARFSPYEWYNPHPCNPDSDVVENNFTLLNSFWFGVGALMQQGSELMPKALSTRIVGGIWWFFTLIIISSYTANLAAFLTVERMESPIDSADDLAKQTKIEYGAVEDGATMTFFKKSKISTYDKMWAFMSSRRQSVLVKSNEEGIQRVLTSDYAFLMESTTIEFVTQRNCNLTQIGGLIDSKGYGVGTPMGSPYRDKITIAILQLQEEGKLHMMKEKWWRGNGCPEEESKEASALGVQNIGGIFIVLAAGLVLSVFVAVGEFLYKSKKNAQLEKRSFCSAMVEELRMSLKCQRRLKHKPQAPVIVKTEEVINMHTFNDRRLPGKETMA

Row | SMILES | Activity [1] [%] | Activity [2] [%] | Activity [3] [%] | EC50 [4] [µM] | Activity [6] [%] | max activation [6] [%] | further results
1 | COC(=O)c1ccc(C2C(C(=O)C(C)C)=C(O)C(=O)N2CCc2c[nH]c3ccccc23)cc1 (centres undefined) | 95 | 87 | 89 | 61 | – | – | max activation [5]: 119%
2 | COC(=O)c1ccc(C2C(C(=O)c3cccc(O)c3)=C(O)C(=O)N2CCc2c[nH]c3ccccc23)cc1 (centres undefined) | 89 | 65 | 69 | 7 | 169 | 176 | residual activity [7]: 76%; residual activity [8]: 42%; residual activity [9]: 48%
3 | COC(=O)c1ccc(C2C(C(=O)c3cccnc3)=C(O)C(=O)N2CCc2c[nH]c3c(Cl)cccc23)cc1 (centres undefined) | 90 | 85 | 78 | 7 | 127 | 128 | –
4 | COC(=O)c1ccc(C2C(C(=O)c3cccc(Cl)c3)=C(O)C(=O)N2CCc2c[nH]c3ccccc23)cc1 (centres undefined) | 107 | 83 | 83 | 8.7 | 145 | 145 | –
5 | COC(=O)c1ccc(C2C(C(C)=O)=C(O)C(=O)N2CCc2c[nH]c3ccccc23)cc1 (centres undefined) | – | – | – | – | 196 | 275 | max activation [5]: 238%; Activity [10]: inactive; Activity [11]: inactive; Activity [12]: inactive; Activity [13]: -5 mV; Activity [14]: 202%; Activity [15]: 180%; Activity [16]: inactive; Activity [17]: inactive; Activity [18]: inactive; Activity [19]: inactive; Activity [20]: inactive; Activity [21]: inactive; Activity [22]: 95%; Activity [23]: 97%
6 | CCOC(=O)c1ccc(C2C(C(C)=O)=C(O)C(=O)N2CCc2c[nH]c3ccccc23)cc1 (centres undefined) | 104 | 83 | 91 | 15 | 201 | 237 | –
7 | CCOC(=O)c1ccc(C2C(C(=O)c3ccncc3)=C(O)C(=O)N2CCc2c[nH]c3ccccc23)cc1 (centres undefined) | 109 | 91 | 86 | 9.7 | 223 | 245 | –
8 | COC(=O)c1ccc(C2C(C(=O)c3ccccc3)=C(O)C(=O)N2CCc2c[nH]c3ccccc23)cc1 (centres undefined) | 116 | 85 | 79 | 17 | 143 | 161 | –
9 | COC(=O)c1ccc(C2C(C(=O)c3cccnc3)=C(O)C(=O)N2CCc2c[nH]c3ccccc23)cc1 (centres undefined) | 97 | 76 | 78 | 12 | 180 | 201 | –
10 | CCC(=O)C1=C(O)C(=O)N(CCc2c[nH]c3ccccc23)C1c1ccc(C(=O)OC)cc1 (centres undefined) | 85 | 77 | 78 | 24 | 160 | 204 | –
11 | COC(=O)c1ccc(C2C(C(=O)c3ccncc3)=C(O)C(=O)N2CCc2c[nH]c3ccccc23)cc1 (centres undefined) | 92 | 87 | 84 | 8.9 | 186 | 196 | –
12 | COC(=O)c1ccc(C2C(C(C)=O)=C(O)C(=O)N2CCc2c[nH]c3ccccc23)c(O)c1 (centres undefined) | 107 | 86 | 88 | 15 | 173 | 202 | –
13 | COC(=O)c1ccc(C2C(C(=O)c3cccc(F)c3)=C(O)C(=O)N2CCc2c[nH]c3ccccc23)cc1 (centres undefined) | 98 | 83 | 78 | 11 | 133 | 136 | –
14 | COC(=O)c1ccc(C2C(C(=O)C(C)(C)C)=C(O)C(=O)N2CCc2c[nH]c3ccccc23)cc1 (centres undefined) | 87 | 93 | 79 | 52 | 129 | 187 | –
15 | COC(=O)c1ccc(C2C(C(=O)c3ccncc3)=C(O)C(=O)N2CCc2cccc3ccccc23)cc1 (centres undefined) | 44 | 20 | 18 | – | 34 | – | IC50 [24]: 18 µM; IC50 [25]: 7.2 µM; IC50 [26]: 5.7 µM
